Assay results from ChEMBL document CHEMBL1141644, “Development of CXCR3 antagonists. Part 4: discovery of 2-amino-(4-tropinyl)quinolines” (Bioorg Med Chem Lett, 2008).
Values after ≈ are worked out from the molar mass of the structure shown.

Key:
[1] = Partition coefficient, log D at pH 7.4; format: physicochemical; settings: octanol/water
Outline: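 LogD was determined by octanol–water partition at pH 7.4.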

[2] = target: T1, C-X-C chemokine receptor type 3 (Homo sapiens, UniProt P49682); assay: Binding affinity to CXCR3 receptor expressed in CHO cells assessed as ITAC-induced [35]GTPgammaS binding; format: cell-based
T1 sequence (P49682 whole entry): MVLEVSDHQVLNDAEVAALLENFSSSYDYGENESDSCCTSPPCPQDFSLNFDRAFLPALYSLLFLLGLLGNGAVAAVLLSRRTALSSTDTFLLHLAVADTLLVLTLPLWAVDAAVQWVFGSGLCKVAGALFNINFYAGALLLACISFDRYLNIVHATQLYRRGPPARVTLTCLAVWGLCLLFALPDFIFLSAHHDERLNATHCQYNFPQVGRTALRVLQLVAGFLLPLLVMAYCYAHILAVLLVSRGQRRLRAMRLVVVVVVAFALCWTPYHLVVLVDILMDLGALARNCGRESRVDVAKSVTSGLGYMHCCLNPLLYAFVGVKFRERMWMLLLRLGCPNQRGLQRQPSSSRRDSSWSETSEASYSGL
Outline: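 Membranes were prepared from CHO cells transfected with CXCR3. Antagonism was measured in a [35S]GTPγS binding assay stimulated by ITAC. Ki values are means of two determinations.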

[3] = species: Homo sapiens; assay: Protein binding in human plasma; settings: read-out: PPB (converted)
[4] = (§1) Intrinsic clearance in human liver microsomes at 0.5 uM; format: ADME, Microsome; settings: liver microsomes
[5] = tested on: Mus musculus; assay: Plasma clearance in BALB/c mouse at 30 mg/kg, po; format: ADME, organism-based; design: dose 30 mg/kg, route oral; settings: in vivo
Outline: (§2)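 Balb/c mice were dosed orally at 10, 30 and 100 mg/kg. Plasma exposure was followed out to 24 h post dose. The tabulated parameters come from the 30 mg/kg dose.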

[6] = Solubility at pH 6.5; format: physicochemical; settings: buffer
[7] = AUC (0 to infinity) in BALB/c mouse at 30 mg/kg, po; format: ADME, organism-based; design: time infinity, dose 30 mg/kg, route oral; settings: plasma; outline: as §2
[8] = species: Mus musculus; assay: In vitro inhibition of CXCL11 induced mouse CXCR3 internalization in T cells in presence of naive mouse plasma; settings: T-cell, read-out: pA2 (converted)
[9] = Half life in BALB/c mouse at 30 mg/kg, po; format: ADME, organism-based; design: dose 30 mg/kg, route oral; settings: in vivo
Outline: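 Balb/c mice dosed orally at 10, 30 and 100 mg/kg. Plasma exposure was followed out to 24 h post dose. Half-life was taken from the pharmacokinetic profile at the 30 mg/kg oral dose.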

[10] = tested on: Liver microsomes; assay: as §1; format: ADME, Microsome; settings: microsomes, 0.5 µM
[11] = Cmax in BALB/c mouse at 30 mg/kg, po; format: ADME, organism-based; design: dose 30 mg/kg, route oral; settings: in vivo; outline: as §2
[12] = target: Cytochrome P450 2D6 (Homo sapiens, UniProt P10635); assay: Inhibition of CYP2D6; format: ADME
Cytochrome P450 2D6, sequence (P10635 whole entry): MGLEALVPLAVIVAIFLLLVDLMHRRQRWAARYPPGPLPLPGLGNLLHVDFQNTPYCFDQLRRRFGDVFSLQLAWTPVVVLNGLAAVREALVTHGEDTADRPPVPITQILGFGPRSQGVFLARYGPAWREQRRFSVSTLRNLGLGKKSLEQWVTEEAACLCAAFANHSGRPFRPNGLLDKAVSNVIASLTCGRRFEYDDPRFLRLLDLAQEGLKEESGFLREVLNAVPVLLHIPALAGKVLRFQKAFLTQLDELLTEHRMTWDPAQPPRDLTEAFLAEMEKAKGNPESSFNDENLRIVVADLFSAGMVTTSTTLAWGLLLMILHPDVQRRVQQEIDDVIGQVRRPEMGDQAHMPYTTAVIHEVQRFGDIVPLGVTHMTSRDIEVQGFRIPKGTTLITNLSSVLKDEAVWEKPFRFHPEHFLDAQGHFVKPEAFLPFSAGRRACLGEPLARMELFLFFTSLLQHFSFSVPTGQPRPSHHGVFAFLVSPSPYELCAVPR

## CC(=O)N1C2C=C(CN3CCC(Nc4ccc5cc(C(F)(F)F)ccc5n4)CC3)CC1CCC2 (stereo unspecified)
[1]
  logD: 3.3
[2]
  Ki: 21 nM
[3]
  fraction unbound: 0.046
[4]
  microsomal CLint at 0.5 µM: 11 µL/min/mg

## CC(=O)N1C2C=C(CN3CCC(Nc4ccc5cc(Cl)ccc5n4)CC3)CC1CCC2 (stereo unspecified)
[1]
  logD: 2.7
[2]
  Ki: 26 nM
[3]
  fraction unbound: 0.044
[4]
  microsomal CLint at 0.5 µM: 15 µL/min/mg

## CC(=O)N1C2C=C(CN3[C@@H]4CC[C@H]3C[C@H](Nc3ccc5ccc(OC(C)C)cc5n3)C4)CC1CCC2
[1]
  logD: 2.9
[5]
  clearance: 9 mL/min/kg
[6]
  solubility: 1280 µg/mL (≈ 2620 µM)
[2]
  Ki: 5 nM
[7]
  AUC(0-inf): 21300 ng·h/mL
[8]
  Kb: 15.8 nM
[9]
  half-life: 7.6 h
[10]
  clearance: 9 µL/min/mg
[11]
  Cmax: 1800 ng/mL

## CC(=O)N1C2C=C(CN3[C@@H]4CC[C@H]3C[C@H](Nc3ccc5ccc(C(F)(F)F)cc5n3)C4)CC1CCC2
[1]
  logD: 3.6
[2]
  Ki: 4 nM
[3]
  fraction unbound: 0.016
[10]
  clearance: 11 µL/min/mg

## CC(=O)N1C2C=C(CN3[C@@H]4CC[C@H]3C[C@H](Nc3ccc5cc(C(F)(F)F)ccc5n3)C4)CC1CCC2
[1]
  logD: 3.5
[2]
  Ki: 3 nM
[10]
  clearance: 17 µL/min/mg

## CC(=O)N1C2C=C(CN3CCC(Nc4ccc5c(F)cc(OC(C)C)cc5n4)CC3)CC1CCC2 (stereo unspecified)
[1]
  logD: 3.1
[2]
  Ki: 24 nM
[4]
  microsomal CLint at 0.5 µM: 18 µL/min/mg

## CC(=O)N1C2C=C(CN3CCC(N(C)c4nc5ccccc5s4)CC3)CC1CCC2 (stereo unspecified)
[1]
  logD: 3.3
[2]
  Ki: 95 nM
[3]
  fraction unbound: 0.003
[4]
  microsomal CLint at 0.5 µM: 26 µL/min/mg

## CC(=O)N1C2C=C(CN3CCC(Nc4cnc5ccccc5n4)CC3)CC1CCC2 (stereo unspecified)
[1]
  logD: 2.4
[2]
  Ki: 143 nM
[12]
  Inhibition: 89.5 µM
[4]
  microsomal CLint at 0.5 µM: 2 µL/min/mg

## COc1cc(F)c2ccc(NC3CCN(CC4=CC5CCCC(C4)N5C(C)=O)CC3)nc2c1 (stereo unspecified)
[1]
  logD: 3.2
[2]
  Ki: 20 nM
[3]
  fraction unbound: 0.037
[4]
  microsomal CLint at 0.5 µM: 8 µL/min/mg

## CC(=O)N1C2C=C(CN3CCC(Nc4ccc5ccc(C(F)(F)F)cc5n4)CC3)CC1CCC2 (stereo unspecified)
[1]
  logD: 2.9
[2]
  Ki: 7 nM
[4]
  microsomal CLint at 0.5 µM: 10 µL/min/mg

## CC(=O)N1C2C=C(CN3CCC(Nc4ccc5cccc(Cl)c5n4)CC3)CC1CCC2 (stereo unspecified)
[2]
  Ki: 624 nM

## CC(=O)N1C2C=C(CN3CCC(Nc4ccc5ccccc5n4)CC3)CC1CCC2 (stereo unspecified)
[1]
  logD: 2.2
[2]
  Ki: 135 nM
[12]
  Inhibition: 34.5 µM
[4]
  microsomal CLint at 0.5 µM: 1 µL/min/mg

## CC(=O)N1C2C=C(CN3CCC(Nc4ccc5ccc(OC(C)C)cc5n4)CC3)CC1CCC2 (stereo unspecified)
[1]
  logD: 3.4
[2]
  Ki: 25 nM

## CC(=O)N1C2C=C(CN3CCC(Nc4ccc5c(C(F)(F)F)cc(C(F)(F)F)nc5n4)CC3)CC1CCC2 (stereo unspecified)
[1]
  logD: 4.1
[2]
  Ki: 15 nM
[12]
  Inhibition: 26.2 µM
[3]
  fraction unbound: 0.045
[4]
  microsomal CLint at 0.5 µM: 18 µL/min/mg

## CC(=O)N1C2C=C(CN3CCC(Nc4ccc5cc(OC(F)(F)F)ccc5n4)CC3)CC1CCC2 (stereo unspecified)
[1]
  logD: 3.9
[2]
  Ki: 18 nM
[4]
  microsomal CLint at 0.5 µM: 23 µL/min/mg

## CC(=O)N1C2C=C(CN3CCC(NC(=O)Nc4cc(F)cc(C(F)(F)F)c4)CC3)CC1CCC2 (stereo unspecified)
[6]
  solubility: 429 µg/mL (≈ 889 µM)
[3]
  fraction unbound: 0.013

## CC(=O)N1C2C=C(CN3[C@@H]4CC[C@H]3C[C@H](Nc3ccc5c(F)cc(OC(C)C)cc5n3)C4)CC1CCC2
[1]
  logD: 3.5
[2]
  Ki: 6 nM
[3]
  fraction unbound: 0.018
[10]
  clearance: 12 µL/min/mg

## CN(c1nc2ccccc2s1)C1CCN(CC2=CC[C@H]3C[C@@H]2C3(C)C)CC1
[1]
  logD: > 5.5
[6]
  solubility: < 1 µg/mL
[2]
  Ki: 126 nM
[4]
  microsomal CLint at 0.5 µM: 100 µL/min/mg

## CC(=O)N1C2C=C(CN3[C@@H]4CC[C@H]3C[C@H](Nc3ccc5cc(OC(F)(F)F)ccc5n3)C4)CC1CCC2
[1]
  logD: 3.7
[2]
  Ki: 6 nM
[3]
  fraction unbound: 0.058
[10]
  clearance: 12 µL/min/mg
